From ChEMBL document CHEMBL1146338, “Synthesis and antioxidant activity evaluation of new 7-aryl or 7-heteroarylamino-2,3-dimethylbenzo[b]thiophenes obtained by Buchwald-Hartwig C-N cross-coupling” (Bioorg Med Chem, 2007)
Values after ≈ are worked out from the molar mass of the structure shown.

How the values were obtained:
[1] = tested on: Radical scavenging activity; assay: Antioxidant activity assessed as DPPH radical scavenging activity; type: functional
Procedure, shortened: (§1)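 Compound in methanol (0.3 mL, various concentrations) mixed with methanolic DPPH ([…] stock, 2.7 mL), shaken and held 60 min in the dark. Absorbance read at 517 nm. %RSA = [(ADPPH − AS)/ADPPH] × 100. Means of three independent samples. EC50 (50% scavenging) taken from the plot of %RSA against concentration; BHA and BHT as standards.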

[2] = tested on: Erythrocyte; assay: Inhibition of AAPH-induced ram erythrocyte hemolysis at 0.0625 g/L; type: functional; settings: Ovis aries
Procedure, shortened: (§2)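 Erythrocytes from a male ram (churra galega transmontana) washed three times in 10 mM PBS pH 7.4. A 20% suspension combined with 200 mM AAPH in PBS and methanolic compound at different concentrations, shaken gently 3 h at 37 C. Diluted with PBS, centrifuged, supernatant A540 read. % inhibition set against the AAPH control without compound. Triplicate means; EC50 from the plot; L-ascorbic acid as standard.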

[3] = tested on: Radical scavenging activity; assay: Antioxidant activity assessed as DPPH radical scavenging activity at 0.0625 g/L; type: functional; procedure, shortened: as §1
[4] = Antioxidant activity assessed as inhibition of lipid peroxidation at 0.125 g/L after 2 hrs by beta carotene bleaching method; type: functional
Procedure, shortened: (§3)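 β-Carotene linoleate emulsion (β-carotene dissolved in chloroform) incubated with compound at 50 C in a water bath. A470 read at time zero, then every 20 min until the control lost colour; a blank without β-carotene was subtracted. Activity = (β-carotene after 2 h / initial β-carotene) × 100. Triplicate means; EC50 taken from the activity % versus concentration plot.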

[5] = tested on: Radical scavenging activity; assay: Antioxidant activity assessed as DPPH radical scavenging activity at 0.0312 g/L; type: functional; procedure, shortened: as §1
[6] = tested on: Radical scavenging activity; assay: Antioxidant activity assessed as DPPH radical scavenging activity at 0.250 g/L; type: functional; procedure, shortened: as §1
[7] = tested on: Radical scavenging activity; assay: Antioxidant activity assessed as DPPH radical scavenging activity at 0.0156 g/L; type: functional; procedure, shortened: as §1
[8] = tested on: Erythrocyte; assay: Inhibition of AAPH-induced ram erythrocyte hemolysis; type: functional, cell-based; settings: Ovis aries; procedure, shortened: as §2
[9] = Antioxidant activity assessed as reduction of ferric cyanide complex by reducing power assay; type: functional
Procedure, shortened: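 Oyaizu method: methanolic compound at various concentrations mixed with sodium phosphate buffer (200 mmol/L, pH 6.6) and 1% potassium ferricyanide, held 20 min at 50 C. 10% TCA added, then centrifuged. Supernatant diluted with water, 0.1% FeCl3 added, A700 read. Triplicate means; EC50 = concentration giving absorbance 0.5, from the A700 versus concentration plot. Standards: BHA, BHT, ascorbic acid.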

[10] = tested on: Erythrocyte; assay: Inhibition of AAPH-induced ram erythrocyte hemolysis at 0.125 g/L; type: functional; settings: Ovis aries; procedure, shortened: as §2
[11] = Antioxidant activity assessed as inhibition of lipid peroxidation at 0.0312 g/L after 2 hrs by beta carotene bleaching method; type: functional; procedure, shortened: as §3
[12] = Antioxidant activity assessed as inhibition of lipid peroxidation after 2 hrs by beta carotene bleaching method; type: functional; procedure, shortened: as §3
[13] = Antioxidant activity assessed as inhibition of lipid peroxidation at 0.250 g/L after 2 hrs by beta carotene bleaching method; type: functional; procedure, shortened: as §3
[14] = Antioxidant activity assessed as inhibition of lipid peroxidation at 0.0625 g/L after 2 hrs by beta carotene bleaching method; type: functional; procedure, shortened: as §3
[15] = Antioxidant activity assessed as inhibition of lipid peroxidation at 0.0156 g/L after 2 hrs by beta carotene bleaching method; type: functional; procedure, shortened: as §3
[16] = tested on: Erythrocyte; assay: Inhibition of AAPH-induced ram erythrocyte hemolysis at 0.250 g/L; type: functional; settings: Ovis aries; procedure, shortened: as §2
[17] = tested on: Radical scavenging activity; assay: Antioxidant activity assessed as DPPH radical scavenging activity at 0.125 g/L; type: functional; procedure, shortened: as §1
[18] = tested on: Erythrocyte; assay: Inhibition of AAPH-induced ram erythrocyte hemolysis at 0.0156 g/L; type: functional; settings: Ovis aries; procedure, shortened: as §2
[19] = tested on: Erythrocyte; assay: Inhibition of AAPH-induced ram erythrocyte hemolysis at 0.0312 g/L; type: functional; settings: Ovis aries; procedure, shortened: as §2
[20] = Antioxidant activity assessed as inhibition of lipid peroxidation at 2 g/L after 2 hrs by beta carotene bleaching method; type: functional; procedure, shortened: as §3
[21] = tested on: Erythrocyte; assay: Inhibition of AAPH-induced ram erythrocyte hemolysis at 1 g/L; type: functional; settings: Ovis aries; procedure, shortened: as §2

Row | Compound | EC50 [1] [µg/mL] | EC50 [9] [µg/mL] | EC50 [12] [µg/mL] | inhibition at 62.5 µg/mL [2] [%] | Activity [3] [%] | inhibition [4] [%] | Activity [5] [%] | Activity [6] [%] | Activity [7] [%] | EC50 [8] [µg/mL] | inhibition at 125 µg/mL [10] [%] | inhibition [11] [%] | inhibition [13] [%] | inhibition [14] [%] | inhibition [15] [%] | inhibition at 250 µg/mL [16] [%] | Activity [17] [%] | inhibition at 15.6 µg/mL [18] [%] | inhibition at 31.2 µg/mL [19] [%] | further results
1 | Cc1sc2c(Nc3ccccn3)cccc2c1C | > 250 | > 250 | > 250 | 53 | 4.9 | 45.9 | 2.6 | 9 | 0.4 | 51.4 (≈ 202 µM) | 64.6 | 42.9 | 47.2 | 45.8 | 40.7 | 69.5 | 8.8 | 38.4 | 44.5 | 
2 | Cc1sc2c(Nc3cccnc3)cccc2c1C | > 250 | > 250 | 17.3 (≈ 68 µM) | 66.9 | 5.5 | 76.1 | 2.8 | 15.5 | 2.5 | 24.1 (≈ 94.7 µM) | 69.3 | 65.4 | 86.2 | 70.9 | 48.1 | 74.1 | 9 | 41.8 | 56.8 | 
3 | CC(C)(C)c1cc(O)ccc1O |  |  |  |  |  |  |  |  |  |  |  |  |  |  |  |  |  |  |  | inhibition [20]: 82.2%
4 | O=C1O[C@H]([C@@H](O)CO)C(O)=C1O [ASCORBIC ACID] |  |  |  |  |  |  |  |  |  |  |  |  |  |  |  |  |  |  |  | inhibition at 1000 µg/mL [21]: 94.6%

Further lines, with some results ahead:

Row | EC50 [1] [µg/mL] | EC50 [9] [µg/mL] | EC50 [12] [µg/mL] | Compound | inhibition at 62.5 µg/mL [2] [%] | Activity [3] [%] | inhibition [4] [%] | Activity [5] [%] | Activity [6] [%] | Activity [7] [%] | EC50 [8] [µg/mL] | inhibition at 125 µg/mL [10] [%] | inhibition [11] [%] | inhibition [13] [%] | inhibition [14] [%] | inhibition [15] [%] | inhibition at 250 µg/mL [16] [%] | Activity [17] [%] | inhibition at 15.6 µg/mL [18] [%] | inhibition at 31.2 µg/mL [19] [%] | further results
5 | 14 (≈ 49.4 µM) | 21.6 (≈ 76.2 µM) | 8.45 (≈ 29.8 µM) | COc1ccc(Nc2cccc3c(C)c(C)sc23)cc1 | 65.1 | 88.4 | 100 | 85.8 | 93.3 | 55.8 | 21.4 (≈ 75.5 µM) | 65.9 | 96.8 | 100 | 99.7 | 92.3 | 66.7 | 91.1 | 43.4 | 61.2 | 
6 | > 250 | 98.7 (≈ 348 µM) | 13.7 (≈ 48.3 µM) | COc1cccc(Nc2cccc3c(C)c(C)sc23)c1 | 58 | 13.5 | 82.6 | 13.4 | 28.4 | 7.9 | 44.2 (≈ 156 µM) | 63.1 | 62.9 | 84.8 | 68.9 | 56.8 | 66.7 | 22.2 | 40.3 | 44.3 | 
7 | > 250 | > 250 | 16 (≈ 57.5 µM) | Cc1sc2c(Nc3ccc(C#N)cc3)cccc2c1C | 62.1 | 0 | 71 | 0 | 3.1 | 0 | 18 (≈ 64.7 µM) | 62.6 | 67.3 | 79.6 | 69 | 49.6 | 66.4 | 0.5 | 48.3 | 59.4 | 
8 | 17.3 (≈ 55.2 µM) | 22.7 (≈ 72.4 µM) | 8.73 (≈ 27.9 µM) | COc1ccc(Nc2cccc3c(C)c(C)sc23)cc1OC | 61.2 | 86.9 | 100 | 72.4 | 94.7 | 47.3 | 18.9 (≈ 60.3 µM) | 62.1 | 91.4 | 100 | 100 | 89.3 | 62.9 | 92.1 | 47.8 | 58.3 | 
